Data on 95 compounds can be found in ChEMBL document CHEMBL4513216, “Probing the Open Global Health Chemical Diversity Library for Multistage-Active Starting Points for Next-Generation Antimalarials” (ACS Infect Dis, 2020).

This data set in a line: Toxicity liver stage against HepG2, at 10uM. Format: cell-based. The arrangement: test concentration 10 uM, cell line HepG2-A16-CD81EGFP. The note with it: human, HepG2-A16-CD81EGFP cells; read-out: INHIBITION
The procedure, abridged: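 Uninfected HepG2-A16-CD81EGFP cells, 3 × 10^3 per well, 1536-well, plated on prespotted compound at 10 μM final, parasite-free screening media added to match infected plates; puromycin 10 μM positive, DMSO 0.5% negative; run in parallel with 48 h PbLuc assay at 37 °C, 5% CO2; viability by CellTiter-Glo luminescence, normalized to controls.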

Structures are written as SMILES.

On to `O=C(NCCCc1nnc2ccccn12)c1ccccc1C1CCNC1` (stereo not given), for which the cytotoxicity at 10 µM was -2.51%.

Take `Cc1cccc(CN2C(=O)CCC23CCN(Cc2cccn2C)CC3)n1`: the cytotoxicity at 10 µM worked out at 5.61%.

As for `Cc1cnc(NC(=O)N2CCOCC2)s1`, the cytotoxicity at 10 µM was -1.14%.

For the compound `O=C(O)[C@@H]1CN(Cc2ccc(-c3cc[nH]n3)s2)C[C@H]1C1CC1`, the cytotoxicity at 10 µM worked out at 5.13%.

Consider `Cc1ccc(C(=O)NCC(c2cnn(C)c2)N(C)C)c(O)c1` (stereo not given), for which the cytotoxicity at 10 µM was -7.93%.

Take `CCOCCc1nc(CCc2ccccc2)n[nH]1`: the cytotoxicity at 10 µM came out at 10.3%.

Turning to `Cc1nc(CN2CCCC(NCCOCC(F)(F)F)C2)no1` (stereo not given), the cytotoxicity at 10 µM is -11.1%.

Take `CC(C)c1cc(N2CCC(CCC(=O)NC3CC3)CC2)n2nccc2n1`: the cytotoxicity at 10 µM was -9.12%.

Regarding `Cc1cnn(CC2CCCCN2Cc2nc(-c3ccoc3)no2)c1` (stereo not given), the cytotoxicity at 10 µM is -7.2%.

On to `COCC1CC2(CCN(C(=O)c3ccccc3C)CC2)CN1C(C)C` (stereo not given), for which the cytotoxicity at 10 µM came out at 7.77%.

In the case of `CSCc1cccc(S(=O)(=O)NCc2cnn(C)c2C)c1`, the cytotoxicity at 10 µM came to 13.7%.

In the case of `O=C(NCCn1ccc(-c2ccccn2)n1)C1CC1`, the cytotoxicity at 10 µM was 7.49%.

As to `CCC(=O)NCC1(O)CCC(C(C)(C)C)CC1` (stereo not given), the cytotoxicity at 10 µM is 5.81%.

For `COc1ccnc(C(=O)N2CCCC(c3noc(C)n3)C2)c1` (stereo not given), the cytotoxicity at 10 µM was -4.64%.

Turning to `COc1cc(C)c(CNC(C)c2csc(C)n2)cc1OC` (stereo not given), the cytotoxicity at 10 µM was 5.06%.

Consider `CCCC(C#N)NC(=O)CCCOc1cccc(C(C)=O)c1` (stereo not given), for which the cytotoxicity at 10 µM was -46.2%.

Turning to `Cc1nc(C)c(CN2CCOC(Cc3ccccc3Cl)C2)nc1C` (stereo not given), the cytotoxicity at 10 µM stood at 5.32%.

For the compound `Cc1ccc(CNC(=O)C2CCNC(=O)C2)c(OCCC(C)C)c1` (stereo not given), the cytotoxicity at 10 µM amounted to 20.4%.

As for `O=C(CCn1cc(Cl)cn1)N1CCN(CC2CC2)[C@@H]2CS(=O)(=O)C[C@@H]21`, the cytotoxicity at 10 µM turned out to be 2.28%.

`CSc1cccc(CNC(=O)[C@H]2CNC[C@H](C(=O)N3CCOCC3)C2)c1`: the cytotoxicity at 10 µM is -1.74%.

For `CN(C)[C@@H]1C[C@@H](CO)N(C(=O)Nc2cccc(F)c2F)C1`, the cytotoxicity at 10 µM was -0.103%.

For the compound `Cn1cc(CN2CCc3c(cnc(-c4ccccc4)c3C(=O)O)C2)cn1`, the cytotoxicity at 10 µM turned out to be 4.2%.

In the case of `OC1CCN(CCCNc2nccc(C3CCCC3)n2)CC1`, the cytotoxicity at 10 µM is -1.81%.

Consider `CCO[C@H]1CC[C@H]2[C@H]1OCCN2C(=O)COc1ccccc1`, for which the cytotoxicity at 10 µM is -94%.

In the case of `OC(COCc1ccc(Cl)cc1)CN1CC(n2cccn2)C1` (stereo not given), the cytotoxicity at 10 µM is -6.25%.

In the case of `CSCc1nc(CNC(=O)C2CCCN(C(=O)N(C)C)C2)cs1` (stereo not given), the cytotoxicity at 10 µM was -3.99%.

As to `Cc1ccc(C(=O)OC(C)Cn2cccn2)c(=O)[nH]1` (stereo not given), the cytotoxicity at 10 µM came to 3.35%.

Take `CCc1nc(C2CCCN2C(=O)c2nccnc2N)no1` (stereo not given): the cytotoxicity at 10 µM was -18.7%.

In the case of `CCn1c(CN2CCCC(Cn3cncn3)C2)nc2c(F)cccc21` (stereo not given), the cytotoxicity at 10 µM came out at 6.49%.

For `COc1ccc(F)cc1CN1CCN(Cc2nccn2C)C(C)C1` (stereo not given), the cytotoxicity at 10 µM was determined as 2.01%.

As to `CCOCc1ccc(NC(=O)N2CCCC2c2nncn2C)cc1` (stereo not given), the cytotoxicity at 10 µM was found to be 6.53%.

`CC(C)(NC(=O)C1CCCN(C2CCCC2)C1)c1nnc(N)s1` (stereo not given): the cytotoxicity at 10 µM is 3.27%.

As to `Cc1cc(NC(=O)CO)nn1-c1ccc(Cl)cc1Cl`, the cytotoxicity at 10 µM is -142%.

As to `Cc1ccc2c(cnn2CCC(=O)NCc2csc(C3CC3)n2)c1`, the cytotoxicity at 10 µM stood at 4.88%.

Take `COCC(=O)N1CCC2(CC(C(=O)NCc3cccnc3)=NO2)C1` (stereo not given): the cytotoxicity at 10 µM was -1.34%.

As for `Cc1nn(C)c(Cl)c1C1CCCN1Cc1cn2ccsc2n1` (stereo not given), the cytotoxicity at 10 µM is -44.5%.

Consider `CC=C(C)C(=O)NS(=O)(=O)c1ccc(Cl)cn1`, for which the cytotoxicity at 10 µM was determined as 7.04%.

For `Cc1cc(-c2ccccc2Cl)nc(N)n1`, the cytotoxicity at 10 µM is -0.268%.

Take `Cc1cc(NCC2CCCCC2)n2ncnc2n1`: the cytotoxicity at 10 µM is -2.1%.

`CC(C)[C@H](N)C(=O)N1CCCC(C2=Nc3ccccc3S(=O)(=O)N2)C1` (stereo not given in full): the cytotoxicity at 10 µM was 7.96%.

Turning to `Cc1cnccc1NCCNC1CCN(CC(C)C)CC1`, the cytotoxicity at 10 µM is -10%.

`Cc1cnc(CNC(=O)[C@@]23CCO[C@@H]2CCN(c2ncccn2)C3)cn1`: the cytotoxicity at 10 µM was -100%.

For the compound `O=C(Nc1cnc2n1CCCC2)C1CCNCC1`, the cytotoxicity at 10 µM worked out at 4.25%.

For the compound `CC1(C)CC1(C(=O)N1CC(c2cccnc2)C1)c1ccccc1F` (stereo not given), the cytotoxicity at 10 µM is -10.7%.

Turning to `CC(=O)NCC(=O)N1CCc2c(CNc3ncccn3)cncc2C1`, the cytotoxicity at 10 µM is 1.59%.

Regarding `Cn1ccnc(Nc2ccc3c(c2)CCN3C(=O)c2ccoc2)c1=O`, the cytotoxicity at 10 µM was -65.2%.

Consider `CCO[C@@H]1CN(S(=O)(=O)c2cn(C)cn2)[C@@H]2CCCO[C@@H]21`, for which the cytotoxicity at 10 µM is -146%.

As for `CC(=O)NCc1ccc(C(=O)N2CCCC2c2cnn(C)c2)cc1` (stereo not given), the cytotoxicity at 10 µM is -13.5%.

Take `COCc1noc(-c2ccc(N3CCCCC3CCCO)nc2)n1` (stereo not given): the cytotoxicity at 10 µM is -3.31%.

Take `O=C(N[C@@H]1CN(c2ncccn2)[C@@H]2CCCO[C@@H]21)c1cscn1`: the cytotoxicity at 10 µM was -142%.

For the compound `CC(C)CC(NCc1ccsc1)c1ccccn1` (stereo not given), the cytotoxicity at 10 µM is -2.56%.

As to `O=C1C(NCc2nnc3n2CCCC3)CCCN1c1cccc(F)c1` (stereo not given), the cytotoxicity at 10 µM was -9.68%.

Take `O=C(c1cocn1)N1C[C@@H]2COC[C@]2(COc2cccnc2)C1`: the cytotoxicity at 10 µM was -107%.

On to `NC1CCc2c(ccc(=O)n2CC2CC2)C1` (stereo not given), for which the cytotoxicity at 10 µM was -4.37%.

Consider `O=C(CN1CCN(c2ccnc3c(F)ccc(F)c23)CC1)N1CCCC1`, for which the cytotoxicity at 10 µM was determined as 17.4%.

For `CC(C)c1nc(C2CCCN(C(=O)CCCn3cccn3)C2)no1` (stereo not given), the cytotoxicity at 10 µM was -1.36%.

`COc1ccccc1C(C)NC(=O)N1CCC(n2cncn2)CC1` (stereo not given): the cytotoxicity at 10 µM is 2.85%.

With `CC1c2ncc(CNC(=O)C3CC3)n2CCN1Cc1ccsc1` (stereo not given), the cytotoxicity at 10 µM was 1.06%.

On to `CCc1[nH]ncc1C(=O)N1CCCN(Cc2cnn(C(C)C)c2)CC1`, for which the cytotoxicity at 10 µM is -12%.

As to `CC(C)CN1CCCn2nc(CNC(=O)c3cccnc3O)cc2C1`, the cytotoxicity at 10 µM is -14.4%.

Turning to `CC(=O)N1CCC2(CC1)NC(=O)[C@H]1CN(Cc3cccnc3)C[C@H]12`, the cytotoxicity at 10 µM is -1.77%.

With `O=C(C1CCCO1)N1CC[C@@H]2CN(Cc3ccccc3)S(=O)(=O)[C@@H]2CC1` (stereo not given in full), the cytotoxicity at 10 µM was 12.9%.

Consider `CN(C)C[C@H]1OC[C@@H]2CN(C(=O)NCc3cccnc3)CC[C@@H]21`, for which the cytotoxicity at 10 µM amounted to 3.86%.

On to `NC1(c2nc(C(F)(F)F)cc(=O)[nH]2)CCCC1`, for which the cytotoxicity at 10 µM stood at 19.1%.

On to `COCC(=O)N1Cc2nccn2CC(CN(C)Cc2cccnc2)C1` (stereo not given), for which the cytotoxicity at 10 µM is -76.2%.

For `Cc1ccc(O[C@@H]2C[C@H]3CN(C(=O)c4cccnc4)CCN3C2)cc1`, the cytotoxicity at 10 µM stood at 1.06%.

Regarding `O=C(Nc1ccccc1)c1nn(C2CCS(=O)(=O)C2)c2c1CCCC2` (stereo not given), the cytotoxicity at 10 µM was -9.75%.

As for `CC(C)CN1CCC(c2nc3ccc(NC(C)C)cn3n2)CC1`, the cytotoxicity at 10 µM stood at 1.13%.

`COc1ccc2c(c1)OCC(Cc1cnc(N)c(C)c1)C2` (stereo not given): the cytotoxicity at 10 µM is -1.23%.

In the case of `CO[C@H]1CN(C(=O)c2nc(-c3ccccc3)[nH]c2C)CC[C@H]1N`, the cytotoxicity at 10 µM was 11.5%.

Regarding `Cc1ccsc1[C@@H]1CCN(C(=O)CCc2n[nH]c(C)c2C)C[C@H]1O`, the cytotoxicity at 10 µM stood at 7.04%.

On to `CNC(=O)c1cccc(NC(=O)NCc2ccccc2)c1C`, for which the cytotoxicity at 10 µM is -1.67%.

Consider `COCc1nc(C)cc(Nc2ccc3c(c2)CC(=O)N3)n1`, for which the cytotoxicity at 10 µM was 1.41%.

`COCCN1C[C@H]2CC[C@@]3(N=C(C)N(CC4CC4)C3=O)[C@H]2C1`: the cytotoxicity at 10 µM is -7.5%.

Turning to `COc1ccccc1CN1CC[C@]2(C[C@H](OC)CO2)C1`, the cytotoxicity at 10 µM is -11.1%.

In the case of `CCN(CC)C(C(=O)Nc1ccc2c(c1)CCC(=O)N2)c1ccccc1` (stereo not given), the cytotoxicity at 10 µM came to 7.18%.

Take `Cc1cc(F)ccc1S(=O)(=O)NCc1[nH]ncc1Br`: the cytotoxicity at 10 µM was determined as 15.1%.

`NCc1cccc(-c2cccnc2C(=O)NCCN2CCCC2)c1`: the cytotoxicity at 10 µM was -6.9%.

With `Cc1c[nH]cc1C(=O)N1CCN(Cc2nc(C(C)C)no2)CC1`, the cytotoxicity at 10 µM was -4.54%.

As to `O=C(NCc1ccc(-n2cncn2)nc1)c1cc(Cl)c2c(c1)OCCO2`, the cytotoxicity at 10 µM is -16.5%.

In the case of `CN(C)C(=O)c1nc(-c2ccc(S(C)(=O)=O)cc2)c2cnccn12`, the cytotoxicity at 10 µM worked out at 7.27%.

As for `CSc1ncnc(NCc2ccco2)c1C#N`, the cytotoxicity at 10 µM stood at 0.0868%.

For the compound `CS(=O)(=O)NCCN1CCSCC1c1ccc(Cl)cc1` (stereo not given), the cytotoxicity at 10 µM is -3.7%.

As for `CCN1CC(C(=O)NCCOc2ccc3c(c2)OCO3)CC1=O` (stereo not given), the cytotoxicity at 10 µM was -2.34%.

`CC(C)C(=O)NC1CCCN(C(=O)c2cc(Cl)ccc2O)C1` (stereo not given): the cytotoxicity at 10 µM was -11.4%.

As to `COc1ccc(OC2CCN(C(=O)[C@@H](N)Cc3c[nH]cn3)CC2)cc1`, the cytotoxicity at 10 µM worked out at 0.653%.

Consider `CCc1ccsc1C(=O)N1CCN(CC(C)O)CC1` (stereo not given), for which the cytotoxicity at 10 µM is -33.1%.

Regarding `c1ccc(CN2CC[C@H]3CO[C@H](CNc4ncccn4)[C@H]3C2)cc1`, the cytotoxicity at 10 µM is -5.87%.

For the compound `Cc1cccc(-n2cc(CN3CCN(C)[C@@H]4CS(=O)(=O)C[C@@H]43)cn2)c1`, the cytotoxicity at 10 µM is 2.25%.

As to `COc1c(CNC2CCc3ccccc32)c(C(C)C)nn1C` (stereo not given), the cytotoxicity at 10 µM was determined as 0.441%.

Regarding `Cn1cc(S(=O)(=O)N(CC(F)(F)F)C2CC2)cc1C(N)=O`, the cytotoxicity at 10 µM is -5.02%.

On to `CN(Cc1ccco1)Cc1cnc2n1CCN(c1ccccn1)CC2`, for which the cytotoxicity at 10 µM was -0.48%.

For `O=S1(=O)C[C@@H]2[C@H](C1)N(Cc1cc(F)cc(F)c1)CCN2CCO`, the cytotoxicity at 10 µM was -2.61%.

On to `CN(C)C(=O)N1CCN(CCCc2ccccc2)[C@H]2CS(=O)(=O)C[C@H]21`, for which the cytotoxicity at 10 µM was -5.18%.

With `CCN1CCc2c(cccc2NC(=O)N(C)C2CCSC2)C1` (stereo not given), the cytotoxicity at 10 µM was -49.1%.
